# Pemphigus Ab inh: inhibitors of pemphigus antibody binding to human desmoglein-3. P32926. DSG3-coupled beads, scFv-anti-DSG3-GFP binding, flow cytometry; active compounds read low. binding (percent of control), % at 10 µM. hit rate 0.48% among 310,000. AID 588358;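 active = binding more than 3 SD below its plate's average and above zero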;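 note: hits lower antibody fragment binding to DSG3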
# Target sequence (P32926 whole entry, looked up, the tested form may be a part): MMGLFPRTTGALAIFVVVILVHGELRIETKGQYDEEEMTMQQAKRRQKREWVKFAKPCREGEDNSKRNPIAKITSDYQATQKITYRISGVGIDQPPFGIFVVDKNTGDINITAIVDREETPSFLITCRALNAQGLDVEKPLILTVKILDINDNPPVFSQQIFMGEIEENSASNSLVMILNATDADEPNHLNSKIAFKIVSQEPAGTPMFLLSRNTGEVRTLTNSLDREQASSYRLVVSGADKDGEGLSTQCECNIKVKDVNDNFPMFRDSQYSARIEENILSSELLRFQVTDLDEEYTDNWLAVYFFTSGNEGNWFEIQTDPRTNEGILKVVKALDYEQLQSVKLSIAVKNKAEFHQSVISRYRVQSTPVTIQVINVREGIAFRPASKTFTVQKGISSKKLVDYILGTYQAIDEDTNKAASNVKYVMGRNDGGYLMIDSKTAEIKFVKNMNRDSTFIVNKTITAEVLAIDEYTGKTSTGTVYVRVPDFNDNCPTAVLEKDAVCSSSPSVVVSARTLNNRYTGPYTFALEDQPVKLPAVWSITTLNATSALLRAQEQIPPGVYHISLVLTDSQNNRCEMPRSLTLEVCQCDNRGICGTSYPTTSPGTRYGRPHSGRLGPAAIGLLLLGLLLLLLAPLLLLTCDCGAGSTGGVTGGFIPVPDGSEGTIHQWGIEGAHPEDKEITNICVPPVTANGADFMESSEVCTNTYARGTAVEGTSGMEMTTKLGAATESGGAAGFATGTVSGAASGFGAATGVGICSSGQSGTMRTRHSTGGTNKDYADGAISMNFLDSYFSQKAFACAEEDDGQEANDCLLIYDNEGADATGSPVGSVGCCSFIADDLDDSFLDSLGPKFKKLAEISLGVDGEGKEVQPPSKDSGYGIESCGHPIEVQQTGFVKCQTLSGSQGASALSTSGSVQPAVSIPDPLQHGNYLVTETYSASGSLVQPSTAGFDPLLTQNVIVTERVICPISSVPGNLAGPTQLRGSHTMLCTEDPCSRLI
# PolyA inhibitor: blocks polyadenylation in yeast reporter cells. hit rate 0.02% among 300,000. AID 1875. S. cerevisiae SKY197-pL101 polyadenylation reporter, beta-gal luminescence; efflux-impaired pdr1/pdr3 knockout yeast; score 100 = 6 SD above DMSO. activity score, % at 12 µM;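 active = lowest replicate activity score at least 50, where 100 means six control SD above control mean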;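 note: yeast exposed to compound for 9 h at 30 °C; higher score means more reporter readthrough which indicates perturbed polyadenylation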
# Arrestin-AP2 inh: inhibitors of human beta-arrestin and AP2 interaction; FITC-arrestin peptide / GST-AP2 beads, flow cytometry; AP2 beta2 appendage carries R879A mutation; inhibition, % at 10 µM; hit rate 0.31% among 340,000;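 active = inhibition above a set limit, near 3 SD of compounds lacking own fluorescence, cut at about 54% in these data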;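 note: plate controls were DMSO wells for no effect and 5 µM unlabelled arrestin peptide for full effect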
#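 Assay system: GST-AP2 R879A bound to glutathione beads, E. coli-expressed; Medium: PBS with 0.05% Tween 20 and 0.1% BSA; Also added: fluorescein-tagged arrestin peptide at 50 nM final; Timing: 12 min plus 1 h, RT; Measured by: flow cytometry, FL1 (488/535 nm); Evaluation: percent drop in bead-associated FITC signal.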
# NALP1 yeast inh: NALP1 inhibition | S. cerevisiae NALP1/ASC/caspase-1 growth, X-gal OD620, 72 h | inhibition, % at 10 µM | hit rate 0.61% among 280,000; in the data active = inhibition mostly above about 24%, no sharp cut-off; inactive = mostly below about 32%
# ALR inh: blocks human ALR sulfhydryl oxidase activity | P55789 | purified ALR, DTT oxidation, H2O2 HRP-luminol luminescence | inhibition, % (concentration not given with the values) | hit rate 3.8% among 290,000;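 active = mean replicate inhibition above about 79%, with every replicate also reaching it, limit read from the data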
# NALP3 yeast inh: blocks the NALP3 inflammasome reconstituted in yeast | Yeast reconstituted NLRP3/ASC/caspase-1, beta-gal luminescence, 24 h | hit rate 0.39% among 330,000 | inhibition, % at 10 µM | AID 2825;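 active = inhibition of 50% or more; inactive = inhibition below 50%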;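 note: plate controls were induced DMSO wells for no effect and uninduced yeast grown without galactose for full effect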
# NALP3 confirm: confirmation of NALP3 inhibitors in yeast | shares compounds with NALP3 yeast inh | hit rate 81% among 1,300 | AID 435006 | inhibition, % at 10 µM | yeast expressing human NALP3, luminescence; in the data active = inhibition above about 48%
# Casp1-ASC yeast: active in yeast caspase-1-ASC counter-screen for NALP3 inhibitors. shares compounds with NALP3 yeast inh. yeast expressing Caspase-1-ASC, luminescence counter screen. inhibition, % at 10 µM. hit rate 66% among 1,000. AID 488784
# NALP3 yeast rt: yeast NALP3 inhibition, confirmed on retest; shares compounds with NALP3 yeast inh; yeast expressing human NALP3, luminescence read-out; hit rate 53% among 1,000; AID 488794; inhibition, % at 10 µM
# Active calls of the source: *; u = inconclusive; x = no result shown. This is a sample that favours compounds with a hit; in the whole collection about 4.6% have one here. Cut-off read from the data, not from the text of the source, unless noted: active = inhibition above about 50%; inactive = the rest.
SMILES,Pemphigus Ab inh,PolyA inhibitor,Arrestin-AP2 inh,NALP1 yeast inh,ALR inh,NALP3 yeast inh,NALP3 confirm,Casp1-ASC yeast,NALP3 yeast rt
O=C(N/N=C/c1ccsc1)c1cc2ccccc2o1,101.2,u,-4.6,8.6,5.2,72.2*,86.8*,70.8*,75.0*
Cc1ccn(-c2ccc(NC(=O)c3cccs3)cc2)n1,101.6,-10.1,-2.1,-10.8,17.3,59.2*,81.8*,64.4*,35.2
CCSc1nnc(NC(=O)c2ccccn2)s1,104.5,-28.3,2.8,24.3,2.3,54.9*,61.0*,x,x
O=C(CSC(=S)N1CCCCC1)c1ccccc1,103.4,-11.9,14.6,8.7,14.7,60.2*,73.5*,69.7*,55.8*
Cc1cccc(C)c1-n1c(SCC(=O)N2CC(=O)Nc3ccccc32)nc2ccccc2c1=O,99.7,10.5,0.6,25.0,-8.1,6.7,x,x,x
CSc1ncc(C(=O)Nc2ccc(C(C)=O)cc2)c(-c2ccccc2)n1,103.0,-6.4,29.1,2.3,-5.7,6.0,x,x,x
O=C(O)c1ccc(S(=O)(=O)/N=C2\C=C(Nc3ccccc3F)C(=O)c3ccccc32)cc1,107.3,-8.8,-3.1,79.9*,69.9,93.9*,82.7*,99.3*,97.4*
O=C(CSc1nc2ccccc2o1)Nc1nc2ccccc2s1,x,16.1,4.3,5.0,-10.7,-2.7,x,x,x
CC(C)NC(=O)c1c(O)c2ccccc2[nH]c1=O,102.6,3.0,-0.2,9.5,-3.7,53.6*,72.3*,37.0,53.4*
CC1CCc2c(C(=O)Nc3nccs3)csc2C1 (stereo unspecified),99.6,8.2,-10.8,29.8,-2.3,58.1*,69.2*,76.8*,46.0
O=C(NCc1ccco1)c1ccccc1F,x,27.4,-1.2,6.6,58.3,7.7,x,x,x
C[C@@H]1CCCCO[C@@H](CN(C)Cc2ccncc2)[C@@H](C)CN([C@H](C)CO)C(=O)c2cc(NC(=O)c3ccccc3)ccc2O1,102.9,x,x,x,x,x,x,x,x
CNc1nc(SCc2ccccc2Cl)nc2c1CCCC2,107.9,-16.7,5.5,112.3*,-0.9,97.6*,98.8*,98.3*,97.7*
CCOC(=O)c1ccc2c(c1)nc(COc1ccc(OC)cc1)n2CC,101.1,21.9,27.5,-33.5,x,60.6*,61.3*,42.2,49.8
Cc1ccc(NC(=O)CN(C)S(=O)(=O)c2ccc(Cl)s2)c(O)c1,105.1,x,13.5,x,-1.1,22.3,x,x,x
Cc1cc2ncn(S(=O)(=O)c3ccc(F)cc3)c2cc1C,112.5,6.8,-4.7,14.3,4.8,20.0,x,x,x
CCN1/C(=C/c2ccc3cc(C)ccc3[n+]2CC)Sc2ccccc21,254.0,x,4.3,123.3*,21.9,55.6*,67.8*,99.6*,98.8*
CC(C(=O)Nc1nc(-c2ccc(F)cc2)cs1)N1C(=O)C2CC=CCC2C1=O (stereo unspecified),101.7,x,11.4,x,0.0,11.1,x,x,x
Cc1nn(-c2cccc(Cl)c2)c2nc(-c3ccco3)cc(C(=O)O)c12,97.4,-5.9,31.2,-7.6,20.0,14.6,x,x,x
Cc1ccc(S(=O)(=O)N2C[C@H]3C(=O)C[C@@H](c4ccccc4)N(S(=O)(=O)c4ccc(C)cc4)[C@H]3C[C@H]2c2ccc(Cl)cc2)cc1,98.7,x,x,x,x,x,x,x,x
COc1cc(C(=O)ON=C2C3CC4CC(C3)CC2C4)cc(OC)c1OC,116.7,-75.2,3.5,17.6,-7.4,59.3*,92.4*,40.1,26.1
CCN(CC)S(=O)(=O)c1cccc(-c2n[nH]c(=S)n2/N=C/c2ccc(OC)cc2)c1,102.3,5.3,4.0,21.8,x,10.5,x,x,x
Cc1ccc(C(=O)Cn2cnc3ccccc3c2=O)cc1,x,x,4.4,0.1,x,52.4*,63.8*,33.5,46.2
CC(Oc1cccc(Cl)c1)C(=O)Nc1nc(-c2ccccn2)cs1 (stereo unspecified),108.8,7.1,-16.4,x,-2.1,50.0*,64.2*,74.3*,61.1*
CCSc1nc2sc3c(c2c(=O)n1-c1ccccc1)CCN(C)C3,110.9,9.4,17.9,13.2,-10.9,50.5*,65.8*,48.2,45.5
SMILES,Pemphigus Ab inh,PolyA inhibitor,Arrestin-AP2 inh,NALP1 yeast inh,ALR inh,NALP3 yeast inh,NALP3 confirm,Casp1-ASC yeast,NALP3 yeast rt
CCc1noc(C)c1C(=O)Nc1ccc(C(F)(F)F)cc1,x,0.2,-5.3,14.6,-4.2,50.1*,61.9*,49.1,45.5
CC(C)(C)CNC(=O)c1cccc2c1C(=O)c1ccc(-c3cc4ccccc4o3)cc1S2(=O)=O,98.3,x,3.3,x,35.1,10.7,x,x,x
CC(C)(C)Nc1ncnc2c1cnn2-c1ccccc1,98.8,-1.2,-0.2,x,-0.3,66.3*,73.9*,80.1*,73.4*
CCc1noc(C)c1C(=O)Nc1nc2c(C)cccc2s1,u,-21.4,0.6,x,x,58.8*,74.1*,68.7*,55.0*
COc1ccc(CCNC(=O)c2ccc3ccccc3n2)cc1,110.5,-28.6,-5.1,11.6,3.1,52.3*,67.2*,41.3,29.5
O=C(NC1CCN(S(=O)(=O)c2cccc(Cl)c2)CC1)C1CCCCC1,100.3,u,-2.6,34.7,-8.8,53.2*,55.8*,25.3,20.3
COc1ccc(C2c3sc(=O)[nH]c3SC3C4CCC(C4)C23)cc1 (stereo unspecified),100.4,-5.7,-9.3,37.5,x,51.4*,52.5*,x,x
O=C1NCCOC(=O)[C@@H](Cc2ccc(F)cc2)C/C=C\C[C@@H]1CC(=O)N(CCO)Cc1ccccc1,98.3,x,x,x,-3.3,4.4,x,x,x
Nc1ccc(S(=O)(=O)c2ccc(N3CCOCC3)c(N)c2)cc1,106.8,x,x,x,x,x,x,x,x
Cc1ccc(-c2nc(S(=O)(=O)c3ccc(C)cc3)c(N(C)C)o2)cc1,106.0,9.9,-5.0,4.9,7.6,70.8*,66.1*,81.7*,61.9*
Oc1c(I)cc(I)c2cccnc12,92.1,-6.7,6.8,51.7,x,65.2*,62.5*,26.4,23.9
CN(C)S(=O)(=O)c1ccc(C(=O)N2CCN=C2SCc2ccccc2)cc1,89.4,-0.9,15.4,9.6,-12.1,5.7,x,x,x
Cc1sc2nc(C3CC3)nc(SCC(=O)NCc3ccco3)c2c1C,86.9,-7.2,10.8,18.0,1.6,51.2*,26.2,x,x
CC1=C/C(=N\NC(=S)Nc2cccnc2)CC(C)(C)C1,x,3.4,-8.4,-29.0,x,x,x,x,x
O=C(CCCNS(=O)(=O)c1ccc(F)cc1)Nc1ccc(F)cc1,104.9,-18.3,-3.1,-11.3,-3.2,9.2,x,x,x
Cc1ccc(-c2noc(CCC(=O)Nc3cccc(C(=O)NC4CC4)c3)n2)cc1,102.6,x,x,x,x,x,x,x,x
C[C@H](CO)N1C[C@H](C)[C@@H](CN(C)S(=O)(=O)c2cn(C)cn2)Oc2ncc(Br)cc2C1=O,95.2,x,x,x,x,x,x,x,x
